Values joined by “and” are separate entries in the source; they are usually repeats but may differ in a detail not shown here. Equal entries are not always repeated. “Also recorded” adds a separate entry of the source.
Legend:
[1] = test system: participants with atopic dermatitis; assay: Phase 2a study ATI-1777-AD-201: safety; format: in vivo, human
How it was run: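 Adults with moderate/severe AD applied 2% solution or vehicle twice daily for 4 weeks. TEAEs: onset on/after first dose and before last dose […], counted once per preferred term and system organ class. Also assessed serious AEs, labs, vital signs, physical exams, 12-lead ECG. Full analysis set; safety reviewed every 4 weeks.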

minipig = assay: 7-day minipig study: dermal tolerability; format: in vivo; details: 2% solution applied to the skin for 7 consecutive days
How it was run: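 Each minipig (1 male, 1 female) received topical test compound and matching placebo formulations once daily on designated skin areas. Animals were checked daily for clinical signs. Application sites were scored for dermal irritation by a modified Draize procedure.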

[2] = TEAE, full analysis set, n = 23

`CCOC(=O)c1cnc2[nH]ccc2c1N[C@@H]1CCCN(C(=O)CC#N)C1` [ATI-1777, ethyl (R)-4-((1-(2-cyanoacetyl)piperidin-3-yl)amino)-1H-pyrrolo[2,3-b]pyridine-5-carboxylate] was tested, and the “deaths, serious adverse events, TEAEs of special interest” value ([1]; 2% topical solution twice daily, 4 weeks) was “No deaths or serious adverse events were reported; also recorded: No deaths or treatment-emergent AEs (TEAEs) of special interest; also recorded: No deaths or serious AEs were reported”, the “AEs reported, proportion of participants” value ([1]; 2% topical solution twice daily, 4 weeks, n = 23) was 39.1% and the “Acrochordon, Number of Events” value ([1]; TEAE, PT, n = 23) was 1. The “Acrochordon, Number of Subjects” value ([1]; TEAE, PT, n = 23) was 1 (4.3) n (%), the “Amylase increased, Number of Events” value ([1]; TEAE, PT, n = 23) was 1 and the “Amylase increased, Number of Subjects” value ([1]; TEAE, PT, n = 23) was 1 (4.3) n (%). The “Application site irritation, Number of Events” value ([1]; TEAE, PT, n = 23) was 0, the “Application site irritation, Number of Subjects” value ([1]; TEAE, PT, n = 23) was 0 n (%) and the “Application site pruritus, Number of Events” value ([1]; TEAE, PT, n = 23) was 1. For the same compound, the “Application site pruritus, Number of Subjects” value ([1]; TEAE, PT, n = 23) was 1 (4.3) n (%), the “Atrial fibrillation, Number of Events” value ([1]; TEAE, PT, n = 23) was 1 and the “Atrial fibrillation, Number of Subjects” value ([1]; TEAE, PT, n = 23) was 1 (4.3) n (%). The “Blood CPK increased, Number of Events” value ([1]; TEAE, PT, n = 23) was 2, the “Blood CPK increased, Number of Subjects” value ([1]; TEAE, PT, n = 23) was 2 n (%) and 2 (8.7) n (%) and the “COVID-19, Number of Events” value ([1]; TEAE, PT, n = 23) was 0. The “COVID-19, Number of Subjects” value ([1]; TEAE, PT, n = 23) was 0 n (%), the “Candida infection, Number of Events” value ([1]; TEAE, PT, n = 23) was 1 and the “Candida infection, Number of Subjects” value ([1]; TEAE, PT, n = 23) was 1 (4.3) n (%). The “Dizziness, Number of Events” value ([1]; TEAE, PT, n = 23) was 1, the “Dizziness, Number of Subjects” value ([1]; TEAE, PT, n = 23) was 1 (4.3) n (%) and the “Folliculitis, Number of Events” value ([1]; TEAE, PT, n = 23) was 1. The “Folliculitis, Number of Subjects” value ([1]; TEAE, PT, n = 23) was 1 (4.3) n (%), the “Food poisoning, Number of Events” value ([1]; TEAE, PT, n = 23) was 1 and the “Food poisoning, Number of Subjects” value ([1]; TEAE, PT, n = 23) was 1 (4.3) n (%). The “Headache, Number of Events” value ([1]; TEAE, PT, n = 23) was 2, the “Headache, Number of Subjects” value ([1]; TEAE, PT, n = 23) was 2 n (%) and 2 (8.7) n (%) and the “Lipase increased, Number of Events” value ([1]; TEAE, PT, n = 23) was 1. For the same compound, the “Lipase increased, Number of Subjects” value ([1]; TEAE, PT, n = 23) was 1 (4.3)1 n (%), the “Oropharyngeal pain, Number of Events” value ([1]; TEAE, PT, n = 23) was 0 and the “Oropharyngeal pain, Number of Subjects” value ([1]; TEAE, PT, n = 23) was 0 n (%). For the same compound, the “Pharyngitis streptococcal, Number of Events” value ([1]; TEAE, PT, n = 23) was 0, the “Pharyngitis streptococcal, Number of Subjects” value ([1]; TEAE, PT, n = 23) was 0 n (%) and the “Rash, Number of Events” value ([1]; TEAE, PT, n = 23) was 0. The “Rash, Number of Subjects” value ([1]; TEAE, PT, n = 23) was 0 n (%), the “SARS-CoV-2 test positive, Number of Events” value ([1]; TEAE, PT, n = 23) was 0 and the “SARS-CoV-2 test positive, Number of Subjects” value ([1]; TEAE, PT, n = 23) was 0 n (%). The “Sinus congestion, Number of Events” value ([1]; TEAE, PT, n = 23) was 0, the “Sinus congestion, Number of Subjects” value ([1]; TEAE, PT, n = 23) was 0 n (%) and the “Skin fragility, Number of Events” value ([1]; TEAE, PT, n = 23) was 0. For the same compound, the “Skin fragility, Number of Subjects” value ([1]; TEAE, PT, n = 23) was 0 n (%), the “Somnolence, Number of Events” value ([1]; TEAE, PT, n = 23) was 0 and the “Somnolence, Number of Subjects” value ([1]; TEAE, PT, n = 23) was 0 n (%). The “Tinea infection, Number of Events” value ([1]; TEAE, PT, n = 23) was 1, the “Tinea infection, Number of Subjects” value ([1]; TEAE, PT, n = 23) was 1 (4.3) n (%) and the “Transaminases increased, Number of Events” value ([1]; TEAE, PT, n = 23) was 1. The “Transaminases increased, Number of Subjects” value ([1]; TEAE, PT, n = 23) was 1 (4.3) n (%), the “Urinary tract infection, Number of Events” value ([1]; TEAE, PT, n = 23) was 1 and the “Urinary tract infection, Number of Subjects” value ([1]; TEAE, PT, n = 23) was 1 n (%) and 1 (4.3) n (%). For the same compound, the “Cardiac disorders, Number of Events” value ([1]; TEAE, SOC, n = 23) was 1, the “Cardiac disorders, Number of Subjects” value ([1]; TEAE, SOC, n = 23) was 1 (4.3) n (%) and the “Gastrointestinal disorders, Number of Events” value ([1]; TEAE, SOC, n = 23) was 1. The “Gastrointestinal disorders, Number of Subjects” value ([1]; TEAE, SOC, n = 23) was 1 (4.3) n (%), the “General disorders and administration site conditions, Number of Events” value ([1]; TEAE, SOC, n = 23) was 1 and the “General disorders and administration site conditions, Number of Subjects” value ([1]; TEAE, SOC, n = 23) was 1 (4.3) n (%). For the same compound, the “Infections and infestations, Number of Events” value ([1]; TEAE, SOC, n = 23) was 4, the “Infections and infestations, Number of Subjects” value ([1]; TEAE, SOC, n = 23) was 3 (13.0) n (%) and the “Investigations, Number of Events” value ([1]; TEAE, SOC, n = 23) was 5. The “Investigations, Number of Subjects” value ([1]; TEAE, SOC, n = 23) was 3 (13.0) n (%), the “Neoplasms benign, malignant, and unspecified (including cysts and polyps), Number of Events” value ([1]; TEAE, SOC, n = 23) was 1 and the “Neoplasms benign, malignant, and unspecified (including cysts and polyps), Number of Subjects” value ([1]; TEAE, SOC, n = 23) was 1 (4.3) n (%). The “Nervous system disorders, Number of Events” value ([1]; TEAE, SOC, n = 23) was 3, the “Nervous system disorders, Number of Subjects” value ([1]; TEAE, SOC, n = 23) was 3 (13.0) n (%) and the “Respiratory, thoracic, and mediastinal disorders, Number of Events” value ([1]; TEAE, SOC, n = 23) was 0. The “Respiratory, thoracic, and mediastinal disorders, Number of Subjects” value ([1]; TEAE, SOC, n = 23) was 0 n (%), the “Skin and subcutaneous tissue disorders, Number of Events” value ([1]; TEAE, SOC, n = 23) was 0 and the “Skin and subcutaneous tissue disorders, Number of Subjects” value ([1]; TEAE, SOC, n = 23) was 0 n (%). For the same compound, the “Any AE, Number of Events” value [1, 2] was 16, the “Any AE, Number of Subjects” value [1, 2] was 9 (39.1) n (%) and the “participants who discontinued study participation owing to TEAEs” value ([1]; n = 23) was “No participants”. For the same compound, the “TEAE related to study treatment” value ([1]; one related TEAE in the group) was “mild application site pruritus” and the “clinical observations and clinical pathology parameters” value (minipig) was “no adverse clinical observations or changes in clinical pathology parameters”.

Source: article PMC10825549 (JID Innovations, 2023)
